Source: ChEMBL document CHEMBL3120055, “HPLC-based activity profiling for GABAA receptor modulators in Adenocarpus cincinnatus” (J Nat Prod, 2014)
The source made the active and inactive calls. No cut-off for these calls is given here.

What was measured:
Rattus norvegicus [1] = species: Rattus norvegicus; experiment: Positive allosteric modulation of rat alpha1beta2gamma2S GABAA receptor expressed in Xenopus laevis oocytes assessed as potentiation of GABA-induced chloride current at 100 uM by two-microelectrode voltage clamp electrophysiology relative to control; format: cell-based
Rattus norvegicus [2] = species: Rattus norvegicus; experiment: Positive allosteric modulation of rat alpha1beta2gamma2S GABAA receptor expressed in Xenopus laevis oocytes assessed as potentiation of GABA-induced chloride current at 1 uM by two-microelectrode voltage clamp electrophysiology relative to control; format: cell-based
In short: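 Rat α1β2γ2s cRNAs (1:1:10) injected into collagenase-defolliculated oocytes, kept at 18 °C in ND96 with penicillin-streptomycin, and recorded on days 1–5. Test agent applied by fast perfusion with GABA EC5–10 in 1% DMSO final. Enhancement = I(GABA+Comp)/IGABA − 1.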

Rattus norvegicus [3] = species: Rattus norvegicus; experiment: Positive allosteric modulation of rat alpha1beta2gamma2S GABAA receptor expressed in Xenopus laevis oocytes assessed as potentiation of GABA-induced chloride current at 300 uM by two-microelectrode voltage clamp electrophysiology; format: cell-based
In short: (§1)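 Rat α1β2γ2s cRNAs (1:1:10) were injected into collagenase-treated Xenopus oocytes, which were kept at 18 °C in ND96 and recorded on days 1–5. Two-electrode clamp was held at −70 mV in bath containing 90 mM NaCl and 5 mM HEPES, pH 7.4. Compound at 0.1–300 μM was co-applied with GABA EC5–10 by fast perfusion, with 1% DMSO final. Enhancement is I(GABA+Comp)/IGABA − 1, given as mean ± SE from four oocytes across three batches.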

Rattus norvegicus [4] = species: Rattus norvegicus; experiment: Agonist activity at rat alpha1beta2gamma2S GABAA receptor expressed in Xenopus laevis oocytes assessed as direct activation of chloride current in absence of GABA at 0.1 to 30 uM by two-microelectrode voltage clamp electrophysiology
Rattus norvegicus [5] = species: Rattus norvegicus; experiment: Positive allosteric modulation of rat alpha1beta2gamma2S GABAA receptor expressed in Xenopus laevis oocytes assessed as potentiation of GABA-induced chloride current by two-microelectrode voltage clamp electrophysiology relative to control; format: cell-based; in short: as §1
[6] = Positive allosteric modulation of rat alpha1beta2gamma2S GABAA receptor expressed in Xenopus laevis oocytes assessed as potentiation of GABA-induced chloride current by two-microelectrode voltage clamp electrophysiology; format: cell-based; in short: as §1

Work on Oc1ccc2c(c1)OC[C@H]1c3cc4ccoc4cc3O[C@@H]21 yielded a %max (Rattus norvegicus [1]) of 213%.

In the case of O=C1c2ccc(O)cc2O[C@H](c2ccccc2)[C@H]1O, the %max (Rattus norvegicus [1]) is reported as 11.7%.

In the case of CC(C)=CCc1c(O)ccc2c1O[C@H](c1ccc(O)cc1)[C@@H](O)C2=O, the %max (Rattus norvegicus [1]) is reported as 272%.

For CN1C(=O)CN=C(c2ccccc2)c2cc(Cl)ccc21, the Activity (Rattus norvegicus [2]) was 231%.

Molecule CO[C@H](Cc1ccccc1)C(=O)c1ccc(O)cc1O has a %max (Rattus norvegicus [1]) of 88.8%.

For CC(C)=CCc1c(O)c(CCC(C)(C)O)cc2c1O[C@H](c1ccc(O)cc1)[C@@H](O)C2=O, the %max (Rattus norvegicus [1]) was -26%.

In the case of CC(C)(O)CCc1cc2c(cc1O)O[C@H]1c3ccc(O)cc3OC[C@@H]21, the Activity (Rattus norvegicus [3]) is reported as “inactive”, the Activity (Rattus norvegicus [4]) is reported as “inactive” and the Emax (Rattus norvegicus [5]) is reported as 640%. The EC50 [6] was 8.6 µM and the %max (Rattus norvegicus [1]) was 489%.

CC(C)=CCc1cc2c(c(CC=C(C)C)c1O)O[C@H](c1ccc(O)cc1)[C@@H](O)C2=O gave a %max (Rattus norvegicus [1]) of 287%.

For CC(C)=CCc1cc2c(cc1O)OCC(c1ccc(O)cc1O)C2=O (stereo unspecified), the %max (Rattus norvegicus [1]) was 199%.

Work on CO/C(=C\c1ccccc1)C(=O)c1ccc(O)cc1O yielded a %max (Rattus norvegicus [1]) of 228%.

With CC1(C)C=Cc2cc3c(cc2O1)O[C@H]1c2ccc(O)cc2OC[C@@H]31 [ISONEORAUTENOL] the Activity (Rattus norvegicus [3]) was “inactive”, the Activity (Rattus norvegicus [4]) was “inactive” and the Emax (Rattus norvegicus [5]) was 771%. It also gave an EC50 [6] of 40.7 µM and a %max (Rattus norvegicus [1]) of 388%.

With CC(C)=CCc1c(O)ccc2c(=O)c(-c3ccc(O)cc3O)coc12 the Activity (Rattus norvegicus [4]) was “inactive”, the Emax (Rattus norvegicus [5]) was 553% and the EC50 [6] was 2.8 µM. For the same molecule, the %max (Rattus norvegicus [1]) was 560%.

Molecule CC(C)=CCc1c(O)ccc2c1OCC(c1ccc(O)cc1O)C2=O (stereo unspecified) has a %max (Rattus norvegicus [1]) of 361%.

With CC(C)=CCc1cc2c(cc1O)O[C@H]1c3ccc(O)c(O)c3OC[C@@H]21 the Activity (Rattus norvegicus [3]) was “inactive”, the Activity (Rattus norvegicus [4]) was “inactive” and the Emax (Rattus norvegicus [5]) was 491%. It also gave an EC50 [6] of 18.8 µM and a %max (Rattus norvegicus [1]) of 454%.

CC(C)=CCc1c(O)ccc2c(=O)c(-c3ccc(O)cc3)coc12 gave a %max (Rattus norvegicus [1]) of 192%.

In the case of Oc1ccc2c(c1)OC[C@H]1c3cc4c(cc3O[C@@H]21)OCO4, the %max (Rattus norvegicus [1]) is reported as 238%.
